This is a sample that favours compounds with a hit; in the whole collection about 3.1% have one here.
Hep lipid drop: modulators of hepatic lipid droplet formation. AML12 mouse hepatocytes, oleate lipid droplets, BODIPY imaging. inhibition, % at 6.5 µM. 0.4% of 240,000 active. AID 1656;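 active = lipid droplet intensity inhibited by at least 50%, with more than 500 cells counted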
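Assay system: AML12 hepatocytes (mouse) / Also added: 100 µM oleic acid challenge / Times: overnight treatment with compound plus oleate / Detection: high-content imaging of BODIPY-stained droplets and DAPI nuclei / Evaluation: % inhibition of lipid droplet signal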
V-ATPase pHluor: yeast V-ATPase proton transport regulation by pHLuorin; S. cerevisiae, pHLuorin cytosolic pH fluorescence; response, % at 10 µM; 0.37% of 350,000 active; AID 504577; in the data active = response mostly above about 7.3%, no sharp cut-off; inactive = mostly below about 5.4%; also: actives read high
MPTP block: permeability transition pore inhibition; isolated mouse mitochondria, Ca2+ swelling absorbance, 30 min; inhibition, % at 10 µM; 1.4% of 360,000 active;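 active = inhibition of 50% or more, scaled per plate between neutral and stimulator controls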
ADAM17 inh: inhibits human ADAM17. P78536. recombinant ADAM17, EDANS/DABCYL FRET peptide cleavage. inhibition, % at 6.95 µM. 0.83% of 370,000 active;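 active = inhibition above the mean of compounds lying between control limits plus 3 SD, set per campaign, cut at about 8.5% in these data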
Target sequence (P78536 215-824 limits assumed): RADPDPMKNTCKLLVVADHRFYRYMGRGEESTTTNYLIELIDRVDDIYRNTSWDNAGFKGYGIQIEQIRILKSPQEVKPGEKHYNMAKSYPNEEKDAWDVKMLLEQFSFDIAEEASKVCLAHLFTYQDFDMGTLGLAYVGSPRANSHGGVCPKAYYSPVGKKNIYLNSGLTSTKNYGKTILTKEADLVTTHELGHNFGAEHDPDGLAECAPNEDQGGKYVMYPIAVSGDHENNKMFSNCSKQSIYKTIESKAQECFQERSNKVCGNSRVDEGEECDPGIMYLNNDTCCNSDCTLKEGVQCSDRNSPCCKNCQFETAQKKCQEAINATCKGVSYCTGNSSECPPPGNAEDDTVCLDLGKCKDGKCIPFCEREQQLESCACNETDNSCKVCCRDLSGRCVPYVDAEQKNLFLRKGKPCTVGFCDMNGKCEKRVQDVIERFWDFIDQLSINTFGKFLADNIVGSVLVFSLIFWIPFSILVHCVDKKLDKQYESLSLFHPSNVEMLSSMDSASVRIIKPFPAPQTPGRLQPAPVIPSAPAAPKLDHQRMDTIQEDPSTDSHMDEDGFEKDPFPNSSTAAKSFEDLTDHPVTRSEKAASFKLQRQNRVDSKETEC
ADAM10 inh: ADAM10 inhibition, QFRET primary screen | 0.62% of 370,000 active | recombinant ADAM10, EDANS/DABCYL FRET peptide cleavage, 3 h | O14672 | inhibition, % at 7 µM;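 active = inhibition above a per-campaign cutoff equal to the mean of compounds falling between control-based bounds plus 3 SD, cut at about 20% in these data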
aDG glyco up: alpha-DG glycosylation activation; 0.22% of 360,000 active; activation, % at 10 µM; Pro5-aDG cells, alpha-DG glycosylation AlphaScreen (IIH6); 0% Pro5, 100% B10-LARGE cell signal;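 active = activation of at least 8% versus controls, or a plate z-score of at least 8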;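 also: Pro5 are CHO cells carrying HIG-tagged alpha-DG that lacks glycosylation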
ADAM10 ctr: inhibits human ADAM10 in ADAM17 exosite counter-screen | shares compounds with ADAM17 inh | recombinant ADAM10, EDANS/DABCYL FRET peptide cleavage, 3 h | inhibition, % at 6.95 µM | 47% of 2,900 active | AID 743256;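 active = mean inhibition over the triplicate runs exceeds the activity threshold set in the earlier primary screen, cut at about 20% in these data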
ADAM17 confirm: confirmation of inhibitors of human ADAM17. inhibition, % at 6.95 µM. shares compounds with ADAM17 inh. recombinant ADAM17, EDANS/DABCYL QFRET peptide cleavage. 65% of 2,900 active;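 active = mean inhibition across replicates above the hit cutoff set in the primary screen, cut at about 8.5% in these data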
Numbers stand for hits; i = inactive; nt = no result shown.

SMILES	Hep lipid drop	V-ATPase pHluor	MPTP block	ADAM17 inh	ADAM10 inh	aDG glyco up	ADAM10 ctr	ADAM17 confirm
CS(=O)(=O)N1Cc2cc(Br)ccc2-n2nncc2C1	nt	nt	nt	i	i	nt	nt	nt
COc1ccc(OCC(=O)Nc2ccc(Cl)cc2C(=O)c2ccccc2)cc1	nt	i	i	9.1	i	i	i	i
Oc1ccc(Cl)cc1Cc1ccccc1	nt	i	i	8.7	i	i	i	i
C[C@H]1CNCCN1c1ccc(N2CC[C@@H](O)C2)c(C#N)c1	nt	nt	nt	i	i	nt	nt	nt
O=C(NN=Cc1ccc(N(CCCl)CCCl)cc1)c1cc(=O)[nH]c(=O)[nH]1	nt	i	i	i	i	i	nt	nt
Cc1ccc(Cn2nnnc2CN2CCC(n3nnc4cc(C)ccc43)CC2)cc1	nt	i	i	9.3	i	i	i	i
CC(C)(C)OC(=O)NCCCCC(N)[P+](=O)O (stereo not given)	nt	nt	nt	i	i	nt	nt	nt
COC(=O)C1=C(c2ccccc2OCc2ccccc2)C[C@@H]2CC[C@H]1N2C(=O)NCc1ccc(OC)c(OC)c1	nt	i	i	12	i	i	i	i
CCC(c1nnnn1Cc1ccccc1)N1CCC2(CC1)C(=O)NCN2c1ccccc1 (stereo not given)	nt	nt	i	10	i	i	i	12
O=C1NCN(c2ccccc2)C12CCN(C(CCc1ccccc1)c1nnnn1C1CCCCC1)CC2 (stereo not given)	nt	nt	i	i	i	i	nt	nt
COC(=O)C1=C(c2ccc(OC(F)(F)F)cc2)C[C@@H]2CC[C@H]1N2C(=O)NCc1cccc2ccccc12	nt	i	i	8.7	30	i	21	10
Cc1cc(C)cc(OCCOc2cccc(C=C3C(=O)NC(=O)NC3=O)c2)c1	i	i	i	i	i	i	nt	nt
COC(=O)C1=C(c2ccc(OC(F)(F)F)cc2)C[C@@H]2CC[C@H]1N2C(=O)NCc1ccc(F)cc1	nt	i	i	i	i	i	nt	nt
O=P(NS(=O)(=O)c1ccc(Br)cc1)(Oc1ccccc1)Oc1ccccc1	i	i	i	i	i	i	nt	nt
C[C@]12CCC(=O)C=C1CC[C@@H]1C2CC[C@]2(C)C(=O)CCC12 (stereo not given in full)	i	i	i	9.9	i	i	i	i
O=C1NCN(c2ccccc2)C12CCN(C(CCc1ccccc1)c1nnnn1C1CCCC1)CC2 (stereo not given)	nt	nt	i	8.8	i	i	i	9.4
COc1ccccc1OCCCn1cc(C(C)=O)c2ccccc21	i	i	i	10	i	i	i	i
CCOC(=O)CNC(=O)N1Cc2cc(Br)ccc2-n2nncc2C1	nt	nt	nt	i	i	nt	nt	nt
O=c1[nH]c(Cl)ccc1CN1CCOCC1	nt	i	i	i	i	i	nt	nt
CC(C)(C)C(=O)Cn1c(NCCCl)nc2ccccc21	i	i	i	i	i	i	nt	nt
Cc1ccsc1C(=O)C1CCCN(Cc2c(C)nn(C(C)C)c2C)C1 (stereo not given)	i	i	i	i	i	i	nt	nt
COc1ccc(C(c2nnnn2Cc2ccccc2)N2CCC3(CC2)C(=O)NCN3c2ccccc2)cc1 (stereo not given)	nt	nt	i	i	i	i	nt	nt
Cc1ccc(OCCOc2cccc(C=C3C(=O)NC(=O)NC3=O)c2)cc1	i	i	i	9.2	i	i	i	i
COc1ccccc1OCCCn1cc(C(=O)C2CC2)c2ccccc21	i	i	i	i	i	i	nt	nt
O=C(NCCN1CCC2(CC1)C(=O)NCN2c1ccccc1)C(c1ccccc1)c1ccccc1	nt	nt	nt	i	i	nt	nt	nt
SMILES	Hep lipid drop	V-ATPase pHluor	MPTP block	ADAM17 inh	ADAM10 inh	aDG glyco up	ADAM10 ctr	ADAM17 confirm
Cc1ccc(OC(=O)N(C)C[C@H]2OCc3cnnn3CCCC(=O)N([C@H](C)CO)C[C@H]2C)cc1	nt	nt	nt	i	i	nt	nt	nt
COC(=O)C1=C(c2ccccc2OCc2ccccc2)C[C@@H]2CC[C@H]1N2C(=O)NCc1ccc(Cl)cc1	nt	i	i	9.7	i	i	i	11
O=P(NS(=O)(=O)c1ccccc1)(Oc1ccccc1)Oc1ccccc1	i	i	i	8.7	i	i	i	i
COC(=O)C1=C(c2ccc(-c3ccccc3)c(F)c2)C[C@@H]2CC[C@H]1N2C(=O)NCCc1ccccc1	nt	i	i	9.0	i	i	i	i
CCOC(=O)C(O)(c1ccc(NC(=S)NC(=O)c2ccc(Cl)cc2Cl)cc1)C(F)(F)F (stereo not given)	i	i	i	9.6	i	i	24	14
CN1CC[C@@H]2CN[C@H](c3ccccc3Br)C[C@@H]21	nt	nt	nt	i	i	nt	nt	nt
COC(=O)C1=C(C(=O)OC)C2c3ccccc3C1c1ccccc12	nt	i	i	11	i	i	i	i
CCOC(=O)C(O)(c1ccc(NC(=O)Oc2ccccc2)cc1)C(F)(F)F (stereo not given)	i	i	i	i	i	i	nt	nt
S=C(NCCc1ccccc1)N1Cc2ccc(Br)cc2-n2nncc2C1	nt	nt	i	11	i	i	25	14
COC(=O)C1=C(c2ccc(OC(F)(F)F)cc2)C[C@@H]2CC[C@H]1N2C(=O)NCc1cc(C)oc1C(F)(F)F	nt	i	i	11	i	i	29	15
O=c1[nH]c(=O)n(Cc2ccco2)c(O)c1C=NCc1ccc2c(c1)OCO2	nt	i	i	9.3	i	i	i	i
O=C(NN=Cc1ccc(N(CCCl)CCCl)cc1)C(=O)c1c[nH]c2ccccc12	nt	i	i	15	i	i	i	13
O=C(COc1ccccc1)Nc1ccc(Cl)cc1C(=O)c1ccccc1	i	i	i	i	i	i	nt	nt

Screening results: PubChem, several laboratories
